We go through 1 compound from ChEMBL document CHEMBL1629448, “Identification and synthesis of novel inhibitors of acetyl-CoA carboxylase with in vitro and in vivo efficacy on fat oxidation” (J Med Chem, 2010).

Broadly, the IC50 is the point on the concentration scale where inhibition reaches its midpoint. A word on the half-life: it is the time in which the quantity being followed falls by half. Low readings indicate fast loss, high ones slow loss. One may read the AUC(0-inf) as the area under the concentration-time curve extrapolated to infinity. A low value points to low exposure. A word on the clearance: it is the rate of elimination divided by the concentration. Low values mean inefficient removal, high ones efficient removal. As a reminder, the Vd is a proportionality between amount in the body and measured concentration, not a real space. A high value points to extensive tissue distribution. One may read the Cmax as the peak of the concentration-time curve. The Tmax is the time at which the peak concentration occurs. The term bioavailability denotes the share of a dose that reaches the circulation, judged against a reference dose that is usually intravenous. Low values mean little systemic uptake, high ones much systemic uptake. For orientation: Kp means the ratio of the level in a tissue or fluid to that in plasma or blood.

Data set [1] can be described thus: Inhibition of N-terminal His-tagged rat recombinant ACC2 expressed in high five insect cells by ATP consumption assay.
Data set [2] has as its target T1, Peroxisome proliferator-activated receptor alpha (Homo sapiens) (UniProt Q07869).
T1 sequence (whole entry): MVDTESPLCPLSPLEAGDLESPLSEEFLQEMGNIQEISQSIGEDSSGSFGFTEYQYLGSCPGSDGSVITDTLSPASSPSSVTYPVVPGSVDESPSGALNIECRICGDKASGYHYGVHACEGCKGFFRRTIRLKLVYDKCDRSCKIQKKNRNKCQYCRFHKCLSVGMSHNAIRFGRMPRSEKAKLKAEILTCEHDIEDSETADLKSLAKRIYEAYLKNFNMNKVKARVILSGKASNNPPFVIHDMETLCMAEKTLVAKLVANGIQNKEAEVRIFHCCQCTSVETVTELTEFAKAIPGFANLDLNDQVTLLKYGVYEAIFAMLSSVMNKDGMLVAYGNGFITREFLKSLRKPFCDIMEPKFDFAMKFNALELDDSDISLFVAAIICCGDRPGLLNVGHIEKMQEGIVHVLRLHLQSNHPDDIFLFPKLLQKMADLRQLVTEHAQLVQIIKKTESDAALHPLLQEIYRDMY
Description: Inhibition of PPARalpha.

The target in data set [3] is T2, Peroxisome proliferator-activated receptor gamma (Homo sapiens) (UniProt P37231).
T2 sequence (whole entry): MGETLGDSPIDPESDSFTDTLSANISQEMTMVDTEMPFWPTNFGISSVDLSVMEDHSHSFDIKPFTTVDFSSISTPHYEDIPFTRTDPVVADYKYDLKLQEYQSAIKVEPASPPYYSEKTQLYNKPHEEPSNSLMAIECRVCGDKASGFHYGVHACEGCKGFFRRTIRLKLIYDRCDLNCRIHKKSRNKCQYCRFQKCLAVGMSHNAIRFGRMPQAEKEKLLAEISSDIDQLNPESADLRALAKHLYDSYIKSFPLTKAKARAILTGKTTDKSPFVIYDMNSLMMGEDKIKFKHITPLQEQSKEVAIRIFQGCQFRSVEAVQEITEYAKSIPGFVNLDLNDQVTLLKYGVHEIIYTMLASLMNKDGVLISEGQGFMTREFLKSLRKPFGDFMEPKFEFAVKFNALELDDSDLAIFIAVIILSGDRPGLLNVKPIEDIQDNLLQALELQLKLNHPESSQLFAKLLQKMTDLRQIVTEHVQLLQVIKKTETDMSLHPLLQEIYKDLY
Description: Inhibition of PPARgamma.

The target in data set [4] is T3, Peroxisome proliferator-activated receptor delta (Homo sapiens) (UniProt Q03181).
T3 sequence (whole entry): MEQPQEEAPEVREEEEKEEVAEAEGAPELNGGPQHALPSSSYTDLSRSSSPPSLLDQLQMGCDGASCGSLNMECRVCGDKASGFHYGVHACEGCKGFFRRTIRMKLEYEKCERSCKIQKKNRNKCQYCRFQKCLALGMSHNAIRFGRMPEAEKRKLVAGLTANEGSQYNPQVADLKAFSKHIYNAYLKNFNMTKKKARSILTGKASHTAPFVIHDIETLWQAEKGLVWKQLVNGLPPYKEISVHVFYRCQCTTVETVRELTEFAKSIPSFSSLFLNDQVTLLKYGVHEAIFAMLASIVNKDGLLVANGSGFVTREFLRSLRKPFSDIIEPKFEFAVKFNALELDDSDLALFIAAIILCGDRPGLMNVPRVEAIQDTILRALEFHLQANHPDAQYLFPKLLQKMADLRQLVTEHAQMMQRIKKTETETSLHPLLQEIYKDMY
Description: Inhibition of PPARdelta.

Data set [5] is described as follows: Half life in Wistar rat plasma at 3 mg/kg, iv. The arrangement: dose 3 mg/kg, route intravenous. It counts as ADME, organism-based. Put shortly: (§1)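 Wistar rats given an intravenous bolus of 3 mg/kg in 5% solutol solution. Plasma sampled at eight time points over 24 h. Drug quantified by LC-MS/MS against an internal standard. C0h is the concentration immediately after dosing; AUC0-inf, clearance, t1/2 and Vdss were also derived.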

The nature of data set [6]: AUC (0 to infinity) in Wistar rat plasma at 3 mg/kg, iv. It counts as ADME, organism-based. Also on record: dose 3 mg/kg, route intravenous, time infinity. Put shortly: as §1
Data set [7] in a line: Clearance in Wistar rat plasma at 3 mg/kg, iv. It counts as ADME, organism-based. The arrangement: dose 3 mg/kg, route intravenous. Put shortly: as §1
Data set [8] in a line: Volume of distribution at steady state in Wistar rat plasma at 3 mg/kg, iv. It counts as ADME, organism-based. The arrangement: dose 3 mg/kg, route intravenous. The essentials: as §1
Data set [9] can be described thus: Cmax in Wistar rat plasma at 10 mg/kg, po. It counts as ADME, organism-based. Also on record: dose 10 mg/kg, route oral. The essentials: (§2)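 Female Wistar rats given a single oral dose of 10 mg/kg in 10% DMSO. Plasma and liver sampled at eight time points over 24 h, three animals killed per time point. Drug levels measured by LC-MS/MS with an internal standard. […] Values are means ± SD (n = 3).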

Data set [10] is described as follows: Cmax in Wistar rat liver at 10 mg/kg, po. The arrangement: dose 10 mg/kg, route oral. It counts as ADME, organism-based. The essentials: as §2
A short description of data set [11]: Tmax in Wistar rat plasma at 10 mg/kg, po. It counts as ADME, organism-based. The arrangement: dose 10 mg/kg, route oral. The essentials: as §2
Data set [12] is described as follows: Tmax in Wistar rat liver at 10 mg/kg, po. It counts as ADME, organism-based. The arrangement: dose 10 mg/kg, route oral. Put shortly: as §2
Data set [13] can be described thus: Drug concentration in Wistar rat plasma at 10 mg/kg, po measured 6 hrs post dose. It counts as ADME, organism-based. Also on record: dose 10 mg/kg, route oral. The note with it: read-out: Drug uptake. Put shortly: as §2
Data set [14] is described as follows: Drug concentration in Wistar rat liver at 10 mg/kg, po measured 6 hrs post dose. It counts as ADME, organism-based. The arrangement: dose 10 mg/kg, route oral. To be noted: read-out: Drug uptake. Put shortly:
as §2

Data set [15] can be described thus: AUC (0 to infinity) in Wistar rat plasma at 10 mg/kg, po. It counts as ADME, organism-based. Also on record: time infinity, dose 10 mg/kg, route oral. Put shortly: as §2
Data set [16] is described as follows: AUC (0 to infinity) in Wistar rat liver at 10 mg/kg, po. It counts as ADME, organism-based. Also on record: time infinity, dose 10 mg/kg, route oral. The essentials: as §2
Data set [17] is described as follows: Half life in Wistar rat plasma at 10 mg/kg, po. It counts as ADME, organism-based. The arrangement: dose 10 mg/kg, route oral. Put shortly:
as §2

Data set [18] is described as follows: Half life in Wistar rat liver at 10 mg/kg, po. It counts as ADME, organism-based. The arrangement: dose 10 mg/kg, route oral. Put shortly: as §2
A short description of data set [19]: Oral bioavailability in Wistar rat at 10 mg/kg. It counts as ADME, organism-based. To be noted: in vivo.
The nature of data set [20]: Ratio of AUC (0 to infinity) in liver to plasma of Wistar rat at 10 mg/kg, po. It counts as ADME, organism-based. Also on record: dose 10 mg/kg, route oral. The essentials:
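Female Wistar rats received a single oral 10 mg/kg dose in 10% DMSO. Plasma and liver were sampled at eight time points over 24 h, with three animals killed per time point. Drug levels were measured by LC-MS/MS against an internal standard. Liver/plasma ratio was calculated from AUC0-inf.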

The test system of data set [21] is Rattus norvegicus. Description: Stimulation of fat oxidation in Wistar rat assessed as decrease in respiratory quotient at 50 mg/kg, po administered 2 hrs before lipid load. It counts as functional, organism-based. The arrangement: dose 50 mg/kg. Put shortly:
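Female Wistar rats housed singly in calorimetry cages, acclimated at least 12 h. Dosed orally with 50 mg/kg or vehicle. Two hours later, oral 10 mL/kg 20% Lipofundin MCT (2 g fat/kg) or PBS. O₂ and CO₂ measured every 17 min per cage for 1 min. RQ is CO₂ production/O₂ consumption.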

For data set [22], the system named is Rattus norvegicus. Description: Reduction in plasma triglycerides in obese ZDF rat at 30 mg/kg, po for 3 days measured 4 hrs post last dose. It counts as functional, organism-based. The arrangement: dose 30 mg/kg. The essentials: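 Female obese ZDF rats, eight weeks old, dosed orally for 3 days with 30 mg/kg in 5% ethanol/5% solutol/90% PBS (n = 8); controls got vehicle, with lean controls alongside. Four hours after the last dose, aortic blood taken under isoflurane. Triglycerides measured by GPD-PAP method; means ± SEM.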

The source made the active and inactive calls. The rule behind the calls is not given here.

As for `CC(=O)N[C@@H](C)CCc1ccc(Oc2ccc(OC(C)C)nc2)cc1`, in data set [1], the IC50 was determined as 400 nM. Moreover, the inhibition entry in data set [2], in data set [3] and in data set [4] was “inactive” throughout. For the same compound, the half-life in [5] was 90 min; in [17] it was 108 min; in [18], 180 min. The AUC(0-inf) in [6] came out at 5.6 µM·h; in [15] it was 19 µM·h; in data set [16], 120 µM·h. In data set [7], this compound had a clearance of 26.7 mL/min/kg. Besides, the volume of distribution (Vd) in [8] came out at 2.6 L/kg. In addition, the Cmax came to 3.5 µM in [9] and 21.8 µM in [10]. Moreover, the Tmax in data set [11] and in [12] was 2 h each time. Moreover, the concentration at 6 h in data set [13] is 1590 nM; in data set [14], 7.59 µM. This compound also gave a bioavailability in [19] of 98%. The Kp in data set [20] amounted to 6. Besides, the outcome in the data set on Rattus norvegicus [21] and with Rattus norvegicus [22] was Active.
